Screening data (PubChem)
CASP6 VEID inh: inhibitors of human caspase-6. P55212. AID 686996. 350,000 tested, 0.53% active. inhibition, % at 12.5 µM. purified caspase-6, Z-VEID-R110 cleavage fluorescence;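 active = mean inhibition across replicates at least about 35%, with every replicate also reaching that limit, limit read from the data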
Target sequence (P55212 24-179 limits assumed): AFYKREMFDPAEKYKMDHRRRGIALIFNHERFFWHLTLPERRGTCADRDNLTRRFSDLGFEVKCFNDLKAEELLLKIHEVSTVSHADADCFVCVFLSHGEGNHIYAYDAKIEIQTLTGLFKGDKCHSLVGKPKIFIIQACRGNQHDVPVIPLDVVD
Target sequence (P55212 194-293 limits assumed): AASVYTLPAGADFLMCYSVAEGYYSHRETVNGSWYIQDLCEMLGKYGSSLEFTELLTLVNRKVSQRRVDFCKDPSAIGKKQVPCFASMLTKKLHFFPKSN
TDP2 inh: TDP2 (human) inhibition, absorbance primary screen; recombinant TDP2, T5PNP hydrolysis, p-nitrophenol absorbance 415 nm; 370,000 tested, 0.34% active; inhibition, % at 12.8 µM;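 active = inhibition above the mean of all tested compounds plus 3 SD, set per campaign, cut at about 25% in these data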
Target sequence (O95551 whole entry, looked up): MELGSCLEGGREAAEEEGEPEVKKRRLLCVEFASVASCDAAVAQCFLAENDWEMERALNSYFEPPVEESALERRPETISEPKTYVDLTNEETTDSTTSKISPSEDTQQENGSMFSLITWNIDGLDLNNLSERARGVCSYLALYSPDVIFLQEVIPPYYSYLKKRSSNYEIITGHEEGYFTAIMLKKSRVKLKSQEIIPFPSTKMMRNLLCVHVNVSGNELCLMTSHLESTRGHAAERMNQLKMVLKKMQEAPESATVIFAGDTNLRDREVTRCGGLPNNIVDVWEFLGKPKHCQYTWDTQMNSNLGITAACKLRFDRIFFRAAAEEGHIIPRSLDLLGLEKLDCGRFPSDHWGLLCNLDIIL
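Material: recombinant human TDP2; quantity: TDP2 enzyme at 120 nM final; medium: Tris-HCl pH 7.5 with MgCl2; compound: single concentration, 12.8 µM nominal, with 1% DMSO; incubation: 2 h enzyme incubation at 37 °C; signal: epi absorbance; measure: percent inhibition; benchmarks: high control without enzyme, low control DMSO plus TDP2; repeats: singlicate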
UCH37 DUB inh: human UCH37 deubiquitinating enzyme inhibition; Q9Y5K5; purified proteasome/UCH37, Ub-AMC cleavage fluorescence; inhibition, % (no concentration beside the values); 330,000 tested, 0.33% active; AID 588478;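 active = mean inhibition over replicate wells above about 20%, limit read from the data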
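assay system = human UCH37 enzyme supplied as purified proteasome complex | amount = proteasome at 0.15 nM in the dispensed enzyme solution | schedule = 30 min compound-proteasome preincubation then 25 min substrate reaction, room temperature | measured by = fluorescence, ex 355 nm, em 460 nm | benchmarks = no-proteasome wells (full inhibition) and compound-free wells (no inhibition)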
LEDGF integ inh: blocks HIV-1 LEDGF/p75-dependent DNA integration; TR-FRET IN-LEDGF/p75 DNA integration, Eu/Cy5; inhibition, % at 3.7 µM; 370,000 tested, 0.64% active;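 active = inhibition above the screen-wide mean plus 3 SD, cut at about 13% in these data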;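 also: signal is the Cy5 over europium emission ratio at 671 and 618 nm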
NSD2 inh: inhibitors of human histone methyltransferase NSD2 | AID 743445 | 310,000 tested, 0.54% active | inhibition, % at 12.5 µM | NSD2 peptide methylation, AlphaScreen, 120 min | O96028; in the data active = inhibition above about 50%
TDP2 confirm: human TDP2 inhibition, confirmation; shares compounds with TDP2 inh; recombinant human TDP2, absorbance read-out; inhibition, % at 12.8 µM; 1,100 tested, 22% active; in the data active = inhibition above about 25%
Hits are given with their value; – = inactive; · = no result shown. A selection: hits, their analogues and other compounds. The true share with any hit is near 1.3%.

SMILES	CASP6 VEID inh	TDP2 inh	UCH37 DUB inh	LEDGF integ inh	NSD2 inh	TDP2 confirm
CN(C)c1ccc(C=NNC(=O)c2ccc(NC(=O)c3ccccc3)cc2)cc1	·	·	–	·	·	·
O=C(O)COc1ccc(C=Nn2cnc3scc(-c4cccs4)c3c2=O)cc1	·	·	–	·	·	·
COc1ccc(C=NNC(=O)c2nnn(-c3nonc3N)c2-c2cccs2)cc1OC	·	·	–	·	·	·
O=C(N/N=C\c1ccc(F)cc1)c1ccc(F)cc1	–	–	·	–	–	·
CCC(C)N1CC(C(=O)NC2CCCCC2)CC1=O (configuration not stated)	·	25	–	–	–	–
COCc1cc(N2CCN(C(=O)OC(C)(C)C)C[C@@H]2C)ccc1N1C[C@@H](C)O[C@@H](C)C1	–	–	·	–	·	·
O=C1C(=O)N(c2nccs2)C(c2ccccc2F)/C1=C(\O)c1ccc2c(c1)OCCO2 (configuration not stated)	–	26	–	–	–	–
CC(=O)c1cc(OC(=O)N2CCOCC2)ccc1OC(=O)N1CCOCC1	·	75	–	–	–	–
Nc1nonc1NN=Cc1c(O)ccc2ccccc12	·	·	–	·	·	·
COCCn1c(-c2ccc(OC)cc2)nc2ccccc21	·	–	–	–	–	·
CCCCOC(=O)/C=C\C(=O)NC(N)=O	–	25.6	–	–	–	–
CCn1ccnc1CNC(=O)c1ccc(OC2CCN(C(=O)COC)CC2)cc1	–	27	–	–	–	–
CCC(=O)Oc1ccc(CC(=NO)c2ccc(O)cc2O)o1	·	·	–	·	·	·
O=C1C(Cl)=C(NC(=O)c2ccccc2)C(=O)C(Cl)=C1NC(=O)c1ccccc1	–	59	–	–	–	33
CN1CCN(S(=O)(=O)c2cccc(C(=O)N3CCN(c4ccccc4)CC3)c2)CC1	–	–	–	–	–	·
NC(=O)c1cc2ccccc2o/c1=N\NC(=O)c1ccncc1	–	32	·	–	–	–
COc1ccccc1N(CC(=O)NN=Cc1ccc(OCC(=O)NCc2ccco2)cc1)S(=O)(=O)c1ccc(C)cc1	·	·	–	·	·	·
CCN(CCCNS(=O)(=O)c1cc(-c2cc(C)no2)ccc1C)Cc1ccccc1	–	47.5	·	–	–	–
CC1(C)C2CC(=NO)C(C)(/[N+]([O-])=C/c3cccc([N+](=O)[O-])c3)CC21 (configuration not stated)	·	·	–	·	·	·
Cc1ccc(NC2=C/C(=N/S(=O)(=O)c3cccs3)c3ccccc3C2=O)cc1	–	36.1	·	–	–	41.0
Cc1nc2sc3c(c2c(=O)n1N=Cc1ccco1)CCCC3	·	·	–	·	·	·
O=C(Nc1ccccc1)/C(=C/c1ccc([N+](=O)[O-])cc1)NC(=O)c1ccco1	–	25	–	–	–	–
FC(F)(F)c1cnc(-c2cnc(-c3ccccn3)nc2)c(Cl)c1	–	–	–	–	–	·
O=[N+]([O-])c1cccnc1C1OCCO1	–	–	·	–	–	·
CNC(=O)C(=O)Nc1c(O)c2ccccc2[nH]c1=O	–	27	–	–	–	–
SMILES	CASP6 VEID inh	TDP2 inh	UCH37 DUB inh	LEDGF integ inh	NSD2 inh	TDP2 confirm
Cc1ccc(S(=O)(=O)/N=C2/NC(=O)/C(=C/c3ccccc3)S2)cc1	·	29	–	–	–	–
CCc1nnc(NN=Cc2ccc(N3CCC(C)CC3)c([N+](=O)[O-])c2)n1N	·	·	–	·	·	·
CN(C)CCCNCCCCNC(=O)C=NO	·	·	–	·	·	·
O=C(NCC1CCCO1)c1cccnc1Nc1ccccc1F (configuration not stated)	·	40	–	–	–	–
Cc1ccc(C(=O)N/C(=C\c2ccc(-c3ccccc3[N+](=O)[O-])o2)C(=O)NCCN(C)C)cc1	–	24.6	–	–	–	–
CCOC(=O)c1cnc(SC)nc1N1CCCC1	–	29	–	–	–	–
COC(=O)Cc1cc(=O)[nH]c(N=C(N)Nc2ccc(C(C)C)cc2)n1	·	·	–	·	·	·
CCOc1ccc2nc(/N=C/c3c(C)[nH]n(-c4ccccc4)c3=O)sc2c1	·	35	·	–	–	–
C/C(=N\NC(=O)CNC(=O)c1ccc(Br)cc1)c1ccco1	–	36.4	·	–	–	–
CCOC(=O)c1c(NC(=O)C[n+]2ccccc2)sc2c1CCCC2	–	–	–	–	–	·
COC(=O)C[C@@H]1CC[C@H](NC(=O)Cc2ccccn2)[C@@H](CO)O1	–	28	·	–	·	–
O=C(NC1CCCC1)C(c1ccc(N2CCOCC2)cc1)N(Cc1ccccc1)C(=O)c1ccco1 (configuration not stated)	·	32.2	–	–	–	–
CN(C)c1cc(NN=Cc2ccccc2)nc(N(C)C)n1	·	·	–	·	·	·
Cc1cc(C)c(C#N)c(SCC(=O)N(CCC#N)c2ccc3c(c2)OCCO3)n1	–	25	–	–	–	–
O=C1Nc2ccccc2C1=NN=CC1=C(N2CCOCC2)/C(=C\c2ccccc2)CC1	·	·	–	·	·	·
CC(=NNC(=O)CC1N=C(Cc2ccccc2)NNC1=O)c1ccccc1 (configuration not stated)	·	·	–	·	·	·
O=C(NCC(=O)N1CCN(C(=O)c2ccco2)CC1)c1ccc(Br)cc1	–	25.2	·	–	–	–
CC(C)NC(=O)C(=O)Nc1cc2c3c(c1)C(C)C(=O)N3CCC2 (configuration not stated)	–	34	–	–	–	–
[C-]#[N+][C@H](O[C@@H]1O[C@H](CO)[C@@H](O)[C@H](O)[C@H]1O)c1ccccc1	–	–	–	–	·	·
O=C(CN1CCCc2ccccc21)NN=Cc1ccccc1O	·	·	–	·	·	·
Cc1ccc(C2CC2C(=NO)c2ccc(F)cc2)cc1 (configuration not stated)	·	·	–	·	·	·
CC(C)NC(=O)Nc1ccc2c(c1)C(=O)N([C@@H](C)CO)C[C@H](C)[C@@H](CN(C)S(=O)(=O)c1ccccc1)OCCCC[C@@H](C)O2	–	·	·	·	·	·
COc1cc(C=NNC(=S)Nc2cccnc2)cc(OC)c1O	·	·	–	·	·	·
CCn1c(N)nc2c1c(=O)n(C)c(=O)n2C	–	–	–	–	·	·
CN(C)C=NC(=S)Nc1ccc(Cl)cc1Cl	·	·	–	·	·	·
COC(=O)C=c1sc2n(c1=O)CCN=2	·	·	–	·	·	·
CC(=O)NN1C(=O)/C(=C/c2ccc(Br)o2)SC1=S	·	–	–	–	–	·
COc1cccc(C2/C(=C(\O)c3ccc4c(c3)OCCO4)C(=O)C(=O)N2CC2CCCO2)c1 (configuration not stated)	–	34.7	–	–	–	–
Cc1cc(NC(=O)CN(C)CCOc2ccccc2)ccc1Br	–	–	–	–	–	·
